Tests used:
[1] = 50% lethal dose for inhibition of KB cells growth; assay type: cell-based; conditions: human, read-out: LD50 (the source's name)
Outline: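 KB cell line growth measured over a dose-response series by the Alamar blue method. The LD50 is the concentration lethal to 50% of KB cells. The highest level tested was 300 μg/mL; ">" means no inhibition at that level.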

[2] = Therapeutic index measured as the ratio of LD50 (KB cells) to IC50 (T.b. rhodesiense); assay type: cell-based; conditions: trypanosoma brucei rhodesiense, KB cells versus T. b. rhodesiense; read-out: TI
Outline: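 KB cell growth inhibition measured by Alamar blue to give LD50, the dose lethal to 50% of cells; highest level tested 300 μg/mL. Index computed as LD50 (KB cells) / IC50 (T. b. rhodesiense).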

[3] = tested on: Trypanosoma brucei rhodesiense; assay: Predicted pIC50 against Trypomastigotes Brucei rhodesiense.; assay type: functional, organism-based
Outline: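 QSAR prediction from a bisphosphonate training set. Structures geometry-optimized by steepest-descent, conjugate-gradient and Newton–Raphson minimization with no internal constraints. Each molecule aligned by rms fit of its P–C–P backbone to the lowest-energy conformer of the template. Models validated by leave-one-out cross-validation.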

[4] = tested on: Trypanosoma brucei rhodesiense; assay: In vitro growth inhibition of bloodstream-form Trypanosoma brucei rhodesiense Trypomastigotes; assay type: functional, organism-based
Outline: (§1)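 Bloodstream-form T. b. rhodesiense trypomastigotes, strain STIB 900, grown in vitro with the bisphosphonate. IC50 taken as the drug concentration that cuts parasite proliferation by 50%.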

[5] = tested on: Trypanosoma brucei rhodesiense; assay: Log IC50 brucei Trypomastigotes; assay type: functional, organism-based; outline: as §1
[6] = tested on: Trypanosoma brucei rhodesiense; assay: In vitro rescue of growth inhibition of Trypanosoma brucei rhodesiense [risedronate + farnesol(12.5 ug/mL)]; assay type: functional, organism-based
[7] = tested on: Trypanosoma brucei rhodesiense; assay: In vitro rescue of growth inhibition of Trypanosoma uM of risedronate along with farnesol (12.5 ug/mL); assay type: functional
[8] = tested on: Trypanosoma brucei rhodesiense; assay: (§2) In vitro rescue of growth inhibition of Trypanosoma uM of compound; assay type: functional
[9] = tested on: Trypanosoma brucei rhodesiense; assay: as §2; assay type: functional; remark: listed apart in the source
[10] = tested on: Trypanosoma brucei rhodesiense; assay: as §2; assay type: functional; remark: listed apart in the source
[11] = tested on: Trypanosoma brucei rhodesiense; assay: as §2; assay type: functional; remark: listed apart in the source
[12] = tested on: Trypanosoma brucei rhodesiense; assay: as §2; assay type: functional; remark: listed apart in the source
[13] = tested on: Trypanosoma brucei rhodesiense; assay: 50% inhibitory concentration against Trypanosoma brucei rhodesiense; assay type: functional, organism-based; outline: as §1
[14] = tested on: Trypanosoma brucei rhodesiense; assay: as §2; assay type: functional; remark: listed apart in the source
[15] = tested on: Trypanosoma brucei rhodesiense; assay: Percent inhibition of Trypanosoma brucei rhodesiense at 9.27 uM of risedronate along with GPP; assay type: functional
[16] = tested on: Trypanosoma brucei rhodesiense; assay: Percent inhibition of Trypanosoma brucei rhodesiense at 1.03 uM of risedronate along with GPP; assay type: functional
[17] = tested on: Trypanosoma brucei rhodesiense; assay: Percent inhibition of Trypanosoma brucei rhodesiense at 27.85 uM of risedronate along with GPP; assay type: functional
[18] = tested on: Trypanosoma brucei rhodesiense; assay: Percent inhibition of Trypanosoma brucei rhodesiense at 3.09 uM of risedronate along with GPP; assay type: functional
Outline: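 Rescue assay with bloodstream-form trypomastigotes (strain STIB900) seeded at 1 × 10^5/mL in HMI-18 medium with 20% HIFCS. Bisphosphonate was given as three-fold serial dilutions from 83.5 μM, in triplicate. Geranyl pyrophosphate was added at a final 12.5 μg/mL. Plates were incubated for 72 h at 37 °C in 5% CO2-air, then Alamar Blue was added for 4 h and fluorescence read at 530/585 nm.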

[19] = tested on: Trypanosoma brucei rhodesiense; assay: Percent inhibition of Trypanosoma brucei rhodesiense at 83.54 uM of risedronate along with GPP; assay type: functional
[20] = tested on: Trypanosoma brucei rhodesiense; assay: In vitro growth inhibition of Trypanosoma brucei rhodesiense (risedronate + GPP); assay type: functional, organism-based
[21] = tested on: Trypanosoma brucei rhodesiense; assay: Percent inhibition of Trypanosoma brucei rhodesiense at 27.85 uM of risedronate along with FPP; assay type: functional
[22] = tested on: Trypanosoma brucei rhodesiense; assay: Percent inhibition of Trypanosoma brucei rhodesiense at 83.54 uM of risedronate along with FPP; assay type: functional
[23] = tested on: Trypanosoma brucei rhodesiense; assay: Percent inhibition of Trypanosoma brucei rhodesiense at 9.27 uM of risedronate along with FPP; assay type: functional
[24] = tested on: Trypanosoma brucei rhodesiense; assay: In vitro growth inhibition of Trypanosoma brucei rhodesiense (risedronate + FPP); assay type: functional, organism-based

Compound	CC50 [1]	selectivity ratio [2]	IC50 [3]	IC50 [4]	also measured
O=P(O)(O)C(O)(Cc1c[nH]cn1)P(=O)(O)O	41 µM	5	8.51 µM		
CCCCCN(C)CCC(O)(P(=O)(O)O)P(=O)(O)O [IBANDRONIC ACID]	10.1 µM	10	0.955 µM	0.96 µM	
O=P(O)(O)C(O)(Cc1ccccn1)P(=O)(O)O	13.9 µM	63	0.219 µM		
CCCCCCCCCCCC(O)(P(=O)(O)O)P(=O)(O)O	492 µM	246		2 µM	IC50 [5]: 2 µM
O=P(O)(O)C(Nc1ccc(Br)cn1)P(=O)(O)O	87 µM	2	39.8 µM	39.5 µM	
CCN(CC)C(P(=O)(O)O)P(=O)(O)O [(DIETHYLAMINO)METHYLENEDIPHOSPHONIC ACID]	809 µM	24	34.7 µM	34.4 µM	
CC(C)=CCC/C(C)=C/CC/C(C)=C/CO.O=P(O)(O)C(O)(Cc1cccnc1)P(=O)(O)O					IC50 [6]: > 83.5 µM; Inhibition [7]: 0%
O=P(O)(O)C(O)(Cc1cccnc1)P(=O)(O)O [RISEDRONIC ACID]	249 µM	29	8.51 µM		Inhibition [8]: 0%; Inhibition [9]: 19.3%; Inhibition [10]: 100%; Inhibition [11]: 23.49%; Inhibition [12]: 86.49%; IC50 [13]: 4.12 µM; Inhibition [14]: 100%
CN(C)CCC(O)(P(=O)(O)O)P(=O)(O)O [OLPADRONIC ACID]	> 1050 µM	> 195	5.37 µM		
O=P(O)(O)C(O)(Cc1ccccc1)P(=O)(O)O	> 931 µM	> 44	21.4 µM		
CCCCCCCCCCC(O)(P(=O)(O)O)P(=O)(O)O	> 806 µM	> 101		8 µM	IC50 [5]: 7.94 µM
CCCCC(O)(P(=O)(O)O)P(=O)(O)O	> 1040 µM	> 10	100 µM		
O=P(O)(O)C(O)(CCc1cccnc1)P(=O)(O)O	> 804 µM	> 473	1.7 µM	1.7 µM	
Cc1cccnc1NC(P(=O)(O)O)P(=O)(O)O	187 µM	267	0.708 µM	0.7 µM	
Cc1ccnc(NC(P(=O)(O)O)P(=O)(O)O)c1	127 µM	208	0.617 µM	0.61 µM	
CC(C)=CCC/C(C)=C/COP(=O)(O)OP(=O)(O)O.O=P(O)(O)C(O)(Cc1cccnc1)P(=O)(O)O					Inhibition [15]: 83.7%; Inhibition [16]: 0%; Inhibition [17]: 100%; Inhibition [18]: 44.59%; Inhibition [19]: 100%; IC50 [20]: 3.71 µM
Nc1ccc(CC(O)(P(=O)(O)O)P(=O)(O)O)cc1	218 µM	5	39.8 µM		
CCCC(O)(P(=O)(O)O)P(=O)(O)O	> 967 µM	> 11	91.2 µM		
O=P(O)(O)C(Nc1ccc(Cl)cn1)P(=O)(O)O	> 992 µM	> 19	53.7 µM	53.3 µM	
NCCC(O)(P(=O)(O)O)P(=O)(O)O [PAMIDRONIC ACID]	156 µM	< 2		> 100 µM	IC50 [5]: > 100 µM
CC(C)CCNC(P(=O)(O)O)P(=O)(O)O [(ISOPENTYLAMINO)METHYLENEDIPHOSPHONIC ACID]	> 1150 µM	> 11	102 µM	102 µM	
CC(N)CC(O)(P(=O)(O)O)P(=O)(O)O (stereo unspecified)	977 µM	125	7.76 µM	7.8 µM	
CCCCCCCCNC(P(=O)(O)O)P(=O)(O)O [(OCTYLAMINO)METHYLENEDIPHOSPHONIC ACID]	66.8 µM	39		1.7 µM	IC50 [5]: 1.7 µM
CCCCCCCCCC(O)(P(=O)(O)O)P(=O)(O)O	> 775 µM	> 38		20.5 µM	IC50 [5]: 20.4 µM
NCCCCCC(O)(P(=O)(O)O)P(=O)(O)O [NERIDRONIC ACID]	680 µM	21			IC50 [5]: 31.6 µM
O=P(O)(O)C(NC1CCCCC1)P(=O)(O)O [(CYCLOHEXYLAMINO)METHYLENEDIPHOSPHONIC ACID]	271 µM	13	20.9 µM	20.9 µM	
O=P(O)(O)C(O)(CSc1ccncc1)P(=O)(O)O	> 746 µM	> 38	20 µM		
CC(C)=CCC/C(C)=C/CC/C(C)=C/COP(=O)(O)OP(=O)(O)O.O=P(O)(O)C(O)(Cc1cccnc1)P(=O)(O)O					Inhibition [21]: 25.4%; Inhibition [22]: 64.24%; Inhibition [23]: 0%; IC50 [24]: 66.8 µM
CCCCCNC(P(=O)(O)O)P(=O)(O)O [(PENTYLAMINO)METHYLENEDIPHOSPHONIC ACID]	> 1150 µM	> 23	50.1 µM	50.6 µM	
CCCCCC(O)(P(=O)(O)O)P(=O)(O)O	> 993 µM	> 16	63.1 µM		

Source: ChEMBL document CHEMBL1135583, “Activity of bisphosphonates against Trypanosoma brucei rhodesiense” (J Med Chem, 2002)
